hERG rescue = compounds protecting human hERG from proarrhythmic drug block | Q12809 | CHO-hERG, FluxOR thallium flux, dofetilide IC70 present | activation (rescue from dofetilide block), less the hit threshold, % at 10 µM | 310,000 tested, 0.51% active;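 active means activation above the mean of controls blocked by dofetilide plus 5 SD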;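 further: thallium influx through hERG after potassium depolarization seen as dye fluorescence rise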
KCNK9 block = inhibitors of human KCNK9 two-pore domain potassium channel. Q9NPC2. HEK293 KCNK9, FluxOR thallium flux fluorescence; active compounds read low. B-score at 10 µM. 310,000 tested, 1.2% active;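 active means ratio B-score over 3 SD below the library mean, with starting fluorescence within 5 SD of its mean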;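 further: negative B-score means less thallium flux so channel inhibition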
Target sequence (Q9NPC2 whole entry, looked up, the tested form may be a part): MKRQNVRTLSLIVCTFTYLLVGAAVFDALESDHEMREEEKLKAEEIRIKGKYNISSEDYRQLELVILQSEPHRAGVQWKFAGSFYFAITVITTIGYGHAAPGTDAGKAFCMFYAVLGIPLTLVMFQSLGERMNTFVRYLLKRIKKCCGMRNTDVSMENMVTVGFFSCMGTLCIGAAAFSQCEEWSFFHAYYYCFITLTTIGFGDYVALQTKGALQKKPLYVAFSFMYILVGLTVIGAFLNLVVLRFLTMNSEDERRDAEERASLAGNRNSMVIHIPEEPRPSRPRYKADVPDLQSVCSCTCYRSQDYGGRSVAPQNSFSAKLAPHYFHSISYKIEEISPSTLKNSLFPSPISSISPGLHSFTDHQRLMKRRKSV
KCNQ1 act = human KCNQ1 channel potentiation or activation; P51787; CHO-K1 KCNQ1, thallium flux FluxOR fluorescence; active compounds read high; AID 2648; B-score at 10 µM; 310,000 tested, 0.35% active;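 active means fluorescence ratio B-score, a plate-corrected score, at least three library SD, with initial intensity B-score within 5 SD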
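Assay system: stable KCNQ1 CHO-K1 line; medium: assay buffer, equal DMSO in all wells; timing: 90 min dye loading and 20 min compound exposure, both at room temperature; technique: kinetic FluxOR thallium fluorescence, 10-s 1-Hz baseline, 110-s post-stimulus read; read-out basis: B score of baseline-normalized fluorescence ratio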
KCNQ1 block = inhibitors of human KCNQ1 potassium channel; 310,000 tested, 1.3% active; B-score at 10 µM; P51787; CHO-K1 KCNQ1, FluxOR thallium flux fluorescence; active compounds read high; AID 2642;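 active means compounds whose thallium flux B-score, printed positive for inhibition, exceeds three library SD while starting fluorescence stays within three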;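 further: channel opened by potassium depolarization with thallium stimulus after 20 min compound exposure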
Kir21 block = Kir2.1 (mouse) channel inhibition. P35561. HEK293-Kir2.1, FluxOR thallium flux fluorescence; active compounds read low. B-score at 10 µM. 310,000 tested, 0.85% active;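 active means fluorescence ratio B-score at or below minus 3 SD of library scores, with starting-brightness B-score within 2 SD, cut at about -4.2 in these data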;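 further: channel flux triggered by added potassium and thallium sulfate stimulus; B-score of peak minus minimum fluorescence over baseline after thallium stimulus; more negative B-score means stronger Kir2.1 block with less thallium influx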
KCNK3 inh = human KCNK3 channel inhibition, primary screen | CHO-KCNK3 thallium flux, FluxOR fluorescence; active compounds read low | B-score at 10 µM | 340,000 tested, 0.84% active | AID 602410;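 active means B-score under library mean minus 4 SD, starting fluorescence ratio at most library mean plus 5 SD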;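 further: more negative B-score means stronger inhibition of thallium flux through KCNK3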
KCNK3 confirm = confirmation of human KCNK3 two-pore domain potassium channel inhibitors | 2,400 tested, 99% active | ratio percent of control, % at 10 µM | shares compounds with KCNK3 inh | AID 651638 | CHO-KCNK3 thallium flux, FluxOR fluorescence; 0% buffer, 100% carvedilol maximal block;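 active means ratio percent of control, averaged over triplicates, above buffer control mean plus 5 SD, cut at about 64% in these data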;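 further: ratio is the fluorescence rise from min to max over baseline after thallium stimulus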
KCNK3 noninduced = activity in cells without induced KCNK3 expression; shares compounds with KCNK3 inh; non-induced KCNK3 parental cells, FluxOR thallium flux; active compounds read low; thallium flux ratio (lower = more inhibition) at 10 µM; 2,400 tested, 40% active;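 active means thallium flux ratio, averaged over three wells, more than 5 SD below the buffer control mean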;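 further: host cells are CHO cells without KCNK3 induction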
Large screens that a line does not name were inactive (follow-up assays come after a bar, where shown). In the library only some 3.7% were active in any assay of this set; here they are far more common.

CCc1cc(CN2CCOCC2)c(NC(=O)c2ccccc2)s1	KCNK3 inh -9.3 | KCNK3 confirm 102 | KCNK3 noninduced inactive
O=C(COC(=O)/C=C/c1ccco1)Nc1cccc([N+](=O)[O-])c1	none
O=C(Nc1ccc2c(c1)Cc1ccccc1-2)c1ccc(Br)o1	KCNK3 inh -10 | KCNK3 confirm 86 | KCNK3 noninduced inactive
C=C(C)COc1ccc(-c2[nH]ncc2-c2ccccc2OC)c(O)c1	KCNK3 inh -9 | KCNK3 confirm 96 | KCNK3 noninduced inactive
O=C(Nc1ccc(CN2CCOCC2)cc1)c1ccc(-c2ccc(Cl)cc2Cl)o1	KCNK3 inh -9.7 | KCNK3 confirm 103 | KCNK3 noninduced inactive
COc1ccc(OC)c(-c2csc(NC(=O)c3ccc4c(c3)OCO4)n2)c1	KCNK3 inh -9.3 | KCNK3 confirm 92 | KCNK3 noninduced inactive
CCOC(=O)C1=C(c2ccccc2)N=C2SCC(=O)N2C1c1ccc(OC)c(OC)c1 (stereo unspecified)	none
Cc1cccc(NC(=O)COC(=O)c2ccc(C)c(S(=O)(=O)N3CCCCC3)c2)c1	KCNK3 inh -12 (no result: hERG rescue, KCNK9 block, KCNQ1 act, KCNQ1 block, Kir21 block) | KCNK3 confirm 97 | KCNK3 noninduced inactive
CCOC1C(=O)NC(=O)N1Cc1ccccc1 (stereo unspecified)	KCNK3 inh -9.3 | KCNK3 confirm 81 | KCNK3 noninduced inactive
NN=C1c2ccccc2-c2ccc(N)cc21	none (no result: hERG rescue, KCNK9 block, KCNQ1 act, KCNQ1 block, Kir21 block)
CCOC(=O)c1csc(NC(=O)CC2CCCC2)n1	none
O=C(NC1CCN(C(=O)N2c3ccccc3Sc3ccccc32)CC1)c1ccccc1Cl	KCNK9 block -7.3, KCNK3 inh -10 | KCNK3 confirm 109 | KCNK3 noninduced inactive
O=C(CCCOc1cccc(Br)c1)NCCOc1ccccc1	none
COc1cc2ccccc2cc1C(=O)Nc1nccs1	KCNK3 inh -9.61 | KCNK3 confirm 94.0 | KCNK3 noninduced inactive
CC1=CC2=NC(=O)/C(=C/c3coc4ccc(Cl)cc4c3=O)C(=N)N2O1	KCNQ1 block 10, KCNK3 inh -9.2 | KCNK3 confirm 134 | KCNK3 noninduced 0.087
OCCC1CN(Cc2cccc3nonc23)CCN1Cc1ccsc1 (stereo unspecified)	none
CC(C)(C)C(=O)Nc1ccccc1C(=O)NCc1ccco1	KCNK3 inh -9.3 | KCNK3 confirm 65 | KCNK3 noninduced inactive
Cc1ccc(NC(=O)CN2C(=O)NC(C)(c3ccccc3)C2=O)c(C)c1 (stereo unspecified)	KCNK3 inh -10.6 | KCNK3 confirm 85.3 | KCNK3 noninduced inactive
COc1ccc(NC(=O)C2CCCN(CCCc3ccccc3)C2)cc1OCC(C)C (stereo unspecified)	KCNK3 inh -9.8 | KCNK3 confirm 99 | KCNK3 noninduced inactive
CCc1ccc2c(c1)Sc1ccccc1CC2N1CCN(C)CC1 (stereo unspecified)	none
O=C1c2cccc3cccc(c23)N1Cc1cccc(F)c1	KCNK3 inh -14 | KCNK3 confirm 101 | KCNK3 noninduced inactive
Cc1ccc(C(=O)OCCOc2cccc(Cl)c2)cc1S(=O)(=O)N1CCOCC1	KCNK3 inh -12 | KCNK3 confirm 94 | KCNK3 noninduced 0.15
CCOc1ccc(N2CC(C(=O)Nc3ccccc3C(=O)NC3CC3)CC2=O)cc1 (stereo unspecified)	none
COc1ccc(OC)c(NC(=O)c2ccc(OC3CSC3)cc2)c1	KCNK3 inh -9.11 | KCNK3 confirm 102.0 | KCNK3 noninduced inactive
COC(=O)c1ccccc1NC(=O)CSc1nc(O)cc(=O)n1C1CCCC1	none
Cc1ccc(NC(=O)c2ccc(Cl)c(S(=O)(=O)N3CCCCCC3)c2)nc1	KCNK3 inh -9.7 | KCNK3 confirm 115 | KCNK3 noninduced inactive
CC(C)c1cccc(C(C)C)c1NC(=O)COC(=O)C1=COCCO1	none
CCCN(CCC)C(=O)COc1cc(=O)n(CC)c2ccccc12	none
COc1ccc(C(=O)CSC2=C(C#N)C3(CCCCC3)C(C#N)=C(N)N2)cc1	KCNK3 inh -10.4 | KCNK3 confirm 112.3 | KCNK3 noninduced 0.125
O=[N+]([O-])c1ccc(-c2ccc(/C=N/Nc3nc(N4CCCC4)nc(N4CCCC4)n3)o2)cc1	KCNQ1 block 7, KCNK3 inh -9.85 | KCNK3 confirm 140.7 | KCNK3 noninduced 0.111
Fc1ccccc1C1c2cccn2CCN1C(=S)Nc1ccc(Br)cc1 (stereo unspecified)	KCNQ1 block 7, KCNK3 inh -15 | KCNK3 confirm 132 | KCNK3 noninduced 0.12
Cc1occc1-c1nnc(SC(C)C(=O)Nc2ccccc2F)o1 (stereo unspecified)	none (no result: hERG rescue, KCNK9 block, KCNQ1 act, KCNQ1 block, Kir21 block)
Cn1nnnc1Sc1ncnc2scc(-c3cc4ccccc4o3)c12	KCNK3 inh -13 (no result: hERG rescue, KCNK9 block, KCNQ1 act, KCNQ1 block, Kir21 block) | KCNK3 confirm 117.7 | KCNK3 noninduced inactive
O=C(NCc1cc([N+](=O)[O-])ccc1O)c1cc(-c2ccncc2)nc2ccccc12	KCNK3 inh -11 | KCNK3 confirm 100 | KCNK3 noninduced 0.14
Cc1cc(C)cc(NC(=O)c2cccc3c2C(=O)N(C2CCCCC2)C3)c1	KCNK3 inh -9.34 | KCNK3 confirm 107.3 | KCNK3 noninduced inactive
COC(=O)c1cccc(NC(=O)CC2C(=O)NCCN2C(=O)Nc2cc(C)cc(C)c2)c1 (stereo unspecified)	KCNK3 inh -9.2 | KCNK3 confirm 119 | KCNK3 noninduced 0.14
COc1ccc(N2CC(NC(=O)c3ccc4ccccc4c3)CC2=O)cc1OC (stereo unspecified)	none
COc1cc(-c2cc(C(=O)Nc3ccccc3N3CCOCC3)c3ccccc3n2)cc(OC)c1OC	KCNQ1 block 6, KCNK3 inh -9.01 | KCNK3 confirm 102.0 | KCNK3 noninduced 0.158
Cc1cccc(-n2c(SCC(=O)Nc3nnc(C)s3)nnc2-c2ccoc2C)c1	KCNK3 inh -14 | KCNK3 confirm 66 | KCNK3 noninduced 0.16
COc1cc(/C=N/NC(=O)c2ccc([N+](=O)[O-])cc2Cl)cc(Br)c1O	none
COc1cc2c(cc1NC(=O)c1ccc(C(C)(C)C)cc1)CCCC2	KCNK3 inh -10.4 | KCNK3 confirm 104.7 | KCNK3 noninduced inactive
Cc1onc(-c2ccccc2)c1-c1csc(COc2ccccc2)n1	KCNK9 block -7.8, KCNK3 inh -12 | KCNK3 confirm 96 | KCNK3 noninduced 0.14
O=C1/C(=C\c2ccc(O)cc2)SC(=S)N1/N=C/c1ccc(O)cc1	KCNQ1 block 7, KCNK3 inh -8.8 | KCNK3 confirm 109 | KCNK3 noninduced 0.15
